Converted amounts (≈) assume the structure as drawn. The source made the active and inactive calls. The rule behind the calls is not given here.
Tests used:
Staphylococcus aureus [1] = experiment: Disruption of biofilm formation in Staphylococcus aureus 8325-4 after 24 hrs by microtiter plate assay; format: functional, organism-based
Staphylococcus aureus [2] = experiment: Inhibition of biofilm formation in Staphylococcus aureus 8325-4 after 24 hrs by microtiter plate assay; format: functional, organism-based; settings: for EC50: Staphylococcus aureus, 8325-4, 24 h
Summary of the method: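 Static 96-well crystal-violet assay with S. aureus 8325-4. Inoculum came from an overnight BHI agar culture, suspended in 0.9% NaCl to McF 0.5, 5 μL per well into TS medium containing compounds as monosodium salts at […]. Plates ran 24 h at 37 °C. Wells were rinsed three times, stained with 1% crystal violet for 15 min and eluted with 96% ethanol. Read at A630, at least triplicate.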

Staphylococcus aureus [3] = experiment: Toxicity in Staphylococcus aureus 8325-4 assessed as inhibition of bacterial growth; format: organism-based
Staphylococcus aureus [4] = experiment: Antibacterial activity against Staphylococcus aureus ATCC 29213 assessed as reduction of enrofloxacin MIC at 8 ug/ml by microbroth dilution method; format: functional
Summary of the method: (§1)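 Standard broth microdilution in Mueller-Hinton broth gave MICs. For the combination lines, enrofloxacin MIC was measured with the tested compound present at the stated concentration.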

Staphylococcus aureus [5] = experiment: Antibacterial activity against Staphylococcus aureus 8325-4 assessed as reduction of enrofloxacin MIC at 32 ug/ml by microbroth dilution method; format: functional; summary of the method: as §1
Staphylococcus aureus [6] = experiment: Antibacterial activity against methicillin-resistant Staphylococcus aureus N315 assessed as reduction of enrofloxacin MIC at 1 ug/ml by microbroth dilution method; format: functional
Summary of the method: (§2)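 Standard microbroth dilution in Mueller-Hinton broth against methicillin-resistant S. aureus N315. The enrofloxacin MIC was determined with the test compound added to the broth.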

Staphylococcus aureus [7] = experiment: Inhibition of biofilm formation in Staphylococcus aureus 8325-4 at […] after 24 hrs by microtiter plate assay in presence of glucose; format: functional, organism-based
Summary of the method: (§3)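 Same static crystal-violet biofilm protocol as above, with 1% glucose added to the TS medium. S. aureus 8325-4 grew 24 h at 37 °C with the compound. Adherent cells were stained with crystal violet, eluted in ethanol and read at A630. Means come from three independent experiments.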

Staphylococcus aureus [8] = experiment: Antibacterial activity against methicillin-resistant Staphylococcus aureus N315 assessed as reduction of enrofloxacin MIC at 8 ug/ml by microbroth dilution method; format: functional; summary of the method: as §2
Staphylococcus aureus [9] = experiment: Antibacterial activity against Staphylococcus aureus 8325-4 assessed as reduction of enrofloxacin MIC at 8 ug/ml by microbroth dilution method; format: functional; summary of the method: as §1
Staphylococcus aureus [10] = experiment: Antibacterial activity against Staphylococcus aureus 8325-4 assessed as reduction of enrofloxacin MIC at 1 ug/ml by microbroth dilution method; format: functional; summary of the method: as §1
Staphylococcus aureus [11] = experiment: Antibacterial activity against Staphylococcus aureus ATCC 29213 assessed as reduction of enrofloxacin MIC at 1 ug/ml by microbroth dilution method; format: functional; summary of the method: as §1
Staphylococcus aureus [12] = experiment: Antibacterial activity against Staphylococcus aureus ATCC 29213 assessed as reduction of enrofloxacin MIC at 32 ug/ml by microbroth dilution method; format: functional; summary of the method: as §1
Staphylococcus aureus [13] = experiment: Inhibition of biofilm formation in Staphylococcus aureus 8325-4 at 8 mM after 24 hrs by microtiter plate assay in presence of glucose; format: functional; settings: 8325-4, 24 h; summary of the method: as §3
Staphylococcus aureus [14] = experiment: Antibacterial activity against methicillin-resistant Staphylococcus aureus N315 assessed as reduction of enrofloxacin MIC at 32 ug/ml by microbroth dilution method; format: functional; summary of the method: as §2
Staphylococcus aureus [15] = experiment: Antibacterial activity against methicillin-resistant Staphylococcus aureus N315 by microbroth dilution method; format: functional
Summary of the method: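 MIC against methicillin-resistant S. aureus N315, determined by standard microbroth dilution in Mueller-Hinton broth.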

Staphylococcus aureus [16] = experiment: Antibacterial activity against Staphylococcus aureus 8325-4 by microbroth dilution method; format: functional; summary of the method: as §1
Staphylococcus aureus [17] = experiment: Antibacterial activity against Staphylococcus aureus ATCC 29213 by microbroth dilution method; format: functional; summary of the method: as §1

SMILES	Activity (Staphylococcus aureus [1])	MBIC (Staphylococcus aureus [2]) [µM]	EC50 (Staphylococcus aureus [2]) [µg/mL]	Activity (Staphylococcus aureus [3])	also measured
COc1cc([C@H]2Oc3ccc([C@H]4Oc5cc(O)cc(O)c5C(=O)[C@@H]4O)cc3O[C@@H]2CO)ccc1O [ISOSILYBIN A]	inactive	124	32 (≈ 66.3 µM)	Non-toxic	
COc1cc([C@@H]2Oc3cc(-c4cc(=O)c5c(O)cc(O)cc5o4)ccc3O[C@H]2CO)ccc1O	inactive	8	2 (≈ 4.31 µM)	Non-toxic	MIC (Staphylococcus aureus [4]): 0.0625 µg/mL; MIC (Staphylococcus aureus [5]): 0.0625 µg/mL; MIC (Staphylococcus aureus [6]): 1 µg/mL; inhibition (Staphylococcus aureus [7]): Active; MIC (Staphylococcus aureus [8]): 0.5 µg/mL; MIC (Staphylococcus aureus [9]): 0.0625 µg/mL; MIC (Staphylococcus aureus [10]): 0.125 µg/mL; MIC (Staphylococcus aureus [11]): 0.25 µg/mL; MIC (Staphylococcus aureus [12]): 0.0625 µg/mL; inhibition at 8000 µM (Staphylococcus aureus [13]): 80%; MIC (Staphylococcus aureus [14]): 0.5 µg/mL
COc1cc(C2Oc3c(O)cc(-c4cc(=O)c5c(O)cc(O)cc5o4)cc3C2CO)ccc1O (stereo unspecified)	inactive	> 124	64 (≈ 138 µM)	Non-toxic	
COc1cc([C@H]2Oc3cc(-c4oc5cc(O)cc(O)c5c(=O)c4O)ccc3O[C@@H]2CO)ccc1O	inactive	64	16 (≈ 33.3 µM)	Non-toxic	
CCN1CCN(c2cc3c(cc2F)c(=O)c(C(=O)O)cn3C2CC2)CC1 [ENROFLOXACIN]					MIC (Staphylococcus aureus [15]): 2 µg/mL (≈ 5.56 µM); MIC (Staphylococcus aureus [16]): 0.5 µg/mL (≈ 1.39 µM); MIC (Staphylococcus aureus [17]): 1 µg/mL (≈ 2.78 µM)
COc1cc(C2Oc3cc([C@H]4Oc5cc(O)cc(O)c5C(=O)[C@@H]4O)ccc3OC2CO)ccc1O (stereo partly specified) [SILIBININ]	inactive	> 124	64 (≈ 133 µM)	Non-toxic	
COc1cc(C2Oc3cc(-c4cc(=O)c5c(O)cc(O)cc5o4)ccc3OC2CO)ccc1O (racemic)	inactive	32	4 (≈ 8.61 µM)	Non-toxic	
COc1cc([C@H]2Oc3ccc(-c4cc(=O)c5c(O)cc(O)cc5o4)cc3O[C@@H]2CO)ccc1O	inactive	64	16 (≈ 34.5 µM)	Non-toxic	
COc1cc([C@H]2Oc3cc(-c4cc(=O)c5c(O)cc(O)cc5o4)ccc3O[C@@H]2CO)ccc1O [HYDNOCARPIN]	inactive	64	16 (≈ 34.5 µM)	Non-toxic	

From ChEMBL document CHEMBL3600361, “Hydnocarpin-Type Flavonolignans: Semisynthesis and Inhibitory Effects on Staphylococcus aureus Biofilm Formation” (J Nat Prod, 2015)
